Bioassay records (PubChem)
Apaf1 activ: activators of human Apaf-1 apoptosome; O14727; Apaf-1 apoptosome caspase-3 activation, DEVD-Rh110 fluorescence; hits give low values; activity change, negative = activation, % at 20 µM; 330,000 tested, 0.31% active; AID 489031;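 active means activity change at or below -40% at 20 µM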
Target sequence (O14727 whole entry, looked up): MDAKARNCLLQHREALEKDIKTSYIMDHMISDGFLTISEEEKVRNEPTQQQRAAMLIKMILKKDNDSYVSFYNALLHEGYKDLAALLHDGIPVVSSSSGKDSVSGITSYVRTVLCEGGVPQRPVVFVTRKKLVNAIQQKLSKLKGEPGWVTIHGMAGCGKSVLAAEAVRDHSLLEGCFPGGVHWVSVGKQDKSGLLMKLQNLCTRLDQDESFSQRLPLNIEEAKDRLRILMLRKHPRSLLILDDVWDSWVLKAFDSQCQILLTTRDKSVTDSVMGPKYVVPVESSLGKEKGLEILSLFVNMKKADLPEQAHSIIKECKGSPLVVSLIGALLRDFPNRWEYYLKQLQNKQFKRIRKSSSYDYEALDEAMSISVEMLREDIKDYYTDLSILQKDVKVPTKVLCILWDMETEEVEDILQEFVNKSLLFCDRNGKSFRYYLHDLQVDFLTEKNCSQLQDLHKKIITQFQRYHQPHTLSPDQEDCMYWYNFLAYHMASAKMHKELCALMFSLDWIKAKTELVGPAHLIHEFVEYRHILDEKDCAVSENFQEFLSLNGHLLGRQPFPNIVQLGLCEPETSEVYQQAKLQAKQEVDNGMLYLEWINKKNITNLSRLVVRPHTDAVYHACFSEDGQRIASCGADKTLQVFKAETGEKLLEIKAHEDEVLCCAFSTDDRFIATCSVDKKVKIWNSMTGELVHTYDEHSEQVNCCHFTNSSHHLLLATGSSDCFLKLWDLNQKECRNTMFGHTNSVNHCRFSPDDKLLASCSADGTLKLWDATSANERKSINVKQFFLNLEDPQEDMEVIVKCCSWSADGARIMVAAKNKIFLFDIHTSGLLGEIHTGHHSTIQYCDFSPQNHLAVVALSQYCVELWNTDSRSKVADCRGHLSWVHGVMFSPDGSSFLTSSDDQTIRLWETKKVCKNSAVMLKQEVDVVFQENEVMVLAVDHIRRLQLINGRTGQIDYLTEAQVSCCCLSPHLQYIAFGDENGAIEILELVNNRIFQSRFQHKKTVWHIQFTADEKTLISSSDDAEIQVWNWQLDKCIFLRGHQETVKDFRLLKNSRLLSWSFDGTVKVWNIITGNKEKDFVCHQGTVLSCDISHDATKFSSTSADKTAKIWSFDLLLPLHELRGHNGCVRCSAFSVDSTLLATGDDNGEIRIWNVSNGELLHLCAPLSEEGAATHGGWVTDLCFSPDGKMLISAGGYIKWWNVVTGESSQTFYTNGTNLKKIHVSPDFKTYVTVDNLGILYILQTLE
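System: Reconstituted apoptosome of Apaf-1, cytochrome c, caspase-9, procaspase-3 | Reagent: dATP, cytochrome c, and (Z-DEVD)2-Rh110 caspase-3 substrate | Times: 30 min compound preincubation and 50 min reaction, both room temperature | Detection: Caspase-3-released Rh110 fluorescence, 540 nm emission, 480 nm excitation | Measure: Caspase-3 activity via Apaf-1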
Rh110 interf act: Rh110 signal interference in Apaf-1 activator counter-screen; shares compounds with Apaf1 activ; Rh110 fluorescence interference, quenched caspase reaction, Ex480/Em540; fluorescence interference (activity change), % at 20 µM, hits read low; 980 tested, under 10 active;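 active means mean activity change at or below -40% when tested at 20 µM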
Apaf-1 act conf: Apaf-1 (human) activation, single-dose confirmed; reconstituted apoptosome caspase-3 activity, DEVD-Rh110 fluorescence; hits give low values; 980 tested, 5% active; shares compounds with Apaf1 activ; activity change, negative = activation, % at 20 µM;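 active means mean activity change at or below -40%, meaning activation of 40% or more, at 20 µM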
Fluor interf act: Apaf-1 activator counter-screen fluorescence artifact | AID 588592 | shares compounds with Apaf1 activ | fluorescence interference counterscreen, Apaf-1 activator assay | 55 tested, under 10 active | EC50, µM; call rule not given here
* hit, by the source's call; · = no result given. A selection follows.

SMILES	Apaf1 activ	Rh110 interf act	Apaf-1 act conf	others
N#C/C(=C\c1ccc(OCc2ccc(Cl)cc2)cc1)C(=O)Nc1cccc(C(=O)O)c1	-202*	13	-71*	Fluor interf act=>100
C#CCOCCOCCOCCNc1nc(N2CCN(C(=O)[C@H]([C@@H](C)CC)n3cc([C@@H](N)CC(C)C)nn3)CC2)nc(N2CCN(C(=O)[C@H](Cc3cc4ccccc4[nH]3)n3cc([C@@H](N)Cc4ccc(O)cc4)nn3)CC2)n1	56	·	·
NC1=NC[C@H](Cc2ccc(O)cc2)N1CCC12CC3CC(CC(C3)C1)C2	49	·	·
C=CCN(CC=C)Cc1c(O)ccc2c1oc(=O)c1ccccc12	47	·	·
NS(=O)(=O)c1ccc(N=Nc2c[nH]c(=O)c(O)c2)cc1	74	·	·
CCOC(=O)N1CCN(c2cc(NCCC(=O)O)c3c4c(onc24)-c2ccccc2C3=O)CC1	75	·	·
COc1ccccc1N1CCN(CC(O)COc2cccc3ccccc23)CC1 (stereo unspecified)	17	·	·
COc1ccc(-c2cnc(OC(C)(C)C)nc2OC(C)(C)C)cc1OC	-265*	15	14
c1ccc(-c2c(-c3ccccc3)n(Cc3ccco3)c3ncnc(NCCCn4ccnc4)c23)cc1	42	·	·
Cc1ccc(OCCNC(=O)CCNS(=O)(=O)c2ccc(C)cc2)cc1	-605*	16	13
C#CCOCCOCCOCCNc1nc(N2CCN(C(=O)C([C@@H](C)CC)n3cc(C(N)COC(=O)C(F)(F)F)nn3)CC2)nc(N2CCN(C(=O)[C@H](Cc3cc4ccccc4[nH]3)n3cc(C(N)CO)nn3)CC2)n1 (stereo partly specified)	49	·	·
Cc1ccc(C(=O)NC2(O)C(=O)c3ccccc3C2=O)cc1C	97	·	·
COCCNC(=O)c1c(N)n(-c2ccccc2)c2nc3ccccc3nc12	81	·	·
O=S(=O)(Nc1ccc(O)c2ccccc12)c1cccs1	52	·	·
O=C(c1ccco1)N1CCN(C(=O)c2cn(-c3ccccc3)nc2-c2ccc(F)cc2)CC1	72	·	·
CC(Cc1cccc(C(F)(F)F)c1)NCCOC(=O)c1ccccc1 (stereo unspecified)	23	·	·
CCOC(=O)c1[nH]c(=O)c2ccccc2c1O	75	·	·
CCOc1ccc(NC(=O)CN(C)C(=O)c2ccccc2OCc2cccc(C)c2)cc1OCC	46	·	·
CCC1Nc2ncnc(N3CCN(c4ccccc4)CC3)c2N(Cc2ccccc2)C1=O (stereo unspecified)	60	·	·
CS(=O)c1nc(-c2ccc(Br)cc2)cc(-c2ccccc2)c1C#N (stereo unspecified)	55	·	·
CN1CCN(c2ccc(S(=O)(=O)N3CCCCC3)cc2NC(=O)/C=C/c2ccc(Cl)c([N+](=O)[O-])c2)CC1	51	·	·
OC(CNc1ccccc1)COc1ccc(OCC(O)CNc2ccccc2)cc1 (stereo unspecified)	-141*	3	5
CCN1CCN(C2=C(NS(=O)(=O)c3ccc(C)cc3)C(=O)c3ccccc3C2=O)CC1	77	·	·
COC(=O)c1ccccc1-c1ccc(C(c2c(C)[nH][nH]c2=O)c2c(C)[nH][nH]c2=O)o1	79	·	·
Cc1ccc(CNc2ccc(O)cc2)cc1	94	·	·
SMILES	Apaf1 activ	Rh110 interf act	Apaf-1 act conf	others
CC(C)[C@H](NC(=O)N1CCC(Cc2ccccc2)CC1)C(=O)O	42	·	·
Cc1cc(C)c2sc(N(CCN(C)C)C(=O)CCS(=O)(=O)c3ccccc3)nc2c1	53	·	·
Cn1c(CN2CCCC2)nc2cc(NC(=O)COc3ccccc3)ccc21	53	·	·
COc1cc(/C=C2/C(=O)N(c3cccc(Br)c3)N=C2C)cc(OC)c1O	82	·	·
Cc1c(C(=O)OCC(=O)Nc2c(C)n(C)n(-c3ccccc3)c2=O)cccc1[N+](=O)[O-]	-93*	5	12
COC(=O)C1=C(C)N(Cc2ccccc2)C(=NCCc2ccccn2)N[C@H]1c1cccc(C(F)(F)F)c1	48	·	·
Oc1cc(NCCc2cccnc2)cc2cccnc12	56	·	·
Fc1ccccc1Nc1nc(-c2ccncc2)nc2ccccc12	-321*	2	8
CCOc1ccc(/C=N/OCC(=O)Nc2cc(S(=O)(=O)N3CCOCC3)ccc2OC)cc1	-55*	-2	14
CC(C)[N+]1(C)[C@@H]2CC[C@H]1CC(OC(=O)C(CO)c1ccccc1)C2 (stereo partly specified)	-5	·	·
O=C(COc1ccc(-c2ccccc2)cc1)NNC(=O)Nc1ccc(F)cc1F	-54*	4	16
COc1ccc(C(C)(C)C)cc1NC(=O)CNc1cccc2ccccc12	44	·	·
CN(c1ccccc1)c1cc(Br)nc(Br)c1	-47*	11	10
Cn1c(SCc2ccc(F)cc2)nnc1-c1cnccn1	-156*	4	9
CCN(CC)C(=O)C1CCCN(C(=O)Nc2ccc3nsnc3c2)C1 (stereo unspecified)	71	·	·
COCc1cc(=O)oc2cc(NC(=O)c3ccc(C(C)(C)C)cc3)ccc12	-64*	0	7
O=C(NCc1ccc2c(c1)OCO2)Nc1cccc(Cl)c1	-45*	-4	10
COc1cc(C(=O)N2CCN(c3cccc(C)c3C)CC2)ccc1OCC(=O)N1CCOCC1	51	·	·
CCC[C@@H](CN1CCC[C@H]1CN1C(N)=NC[C@@H]1Cc1ccccc1)N1C[C@@H]([C@H](C)CC)N(CCc2ccc(Cl)c(Cl)c2)C1=N	67	·	·
CN1CCc2cccc3c2[C@@H]1Cc1ccc(O)c(O)c1-3	50	·	·
O=C(O)CC1S/C(=N/N=C/c2ccc(-c3ccc(Cl)cc3[N+](=O)[O-])o2)NC1=O (stereo unspecified)	52	·	·
O=C(OCC(=O)N1CCN(S(=O)(=O)c2ccccc2)CC1)c1ccc([N+](=O)[O-])o1	80	·	·
Nc1ccc2nc(-c3ccccc3)c(-c3ccccc3)nc2c1	65	·	·
O=C(C1CCCCC1)N(Cc1ccccc1)c1ccccn1	-154*	-5	2
CCOc1ccc(NS(=O)(=O)c2cc(C(=O)NCCCN3CCOCC3)ccc2C)cc1	65	·	·
SMILES	Apaf1 activ	Rh110 interf act	Apaf-1 act conf	others
Nc1ccc2cn[nH]c2c1	52	·	·
C=C(C)C(=O)Nc1cccc(C2=NOC3(C2)C[C@@H](C(N)=O)N(C(=O)/C=C/C=C/C)C3)c1 (stereo partly specified)	-326*	-3	-129*	Fluor interf act=>100
COC(=O)CCC(=O)OC1(C)C(=O)C=C2C=C(C3CC3)N(C3CC3)C=C2C1=O (stereo unspecified)	54	·	·
CN(Cc1ccc(F)cc1)C(=O)CNC(=O)c1cccs1	56	·	·
CC(C(=O)O)N1C(=O)/C(=C/C=C/c2ccco2)SC1=S (stereo unspecified)	47	·	·
c1ccc([C@H]2CNCCN2CCc2cccc3ccccc23)cc1	55	·	·
O=C1C(Cl)=C(NCCCO)C(=O)c2ccccc21	45	·	·
CCCN(CC(=O)Nc1ccccc1C)C(=O)C1CCCN(C(=O)c2ccc(Cl)cc2)C1 (stereo unspecified)	48	·	·
O=c1[nH]c(Nc2ccccn2)cc2ccccc12	91	·	·
CCn1cc(CN2CCC(n3nccc3NC(=O)Cc3ccccc3)CC2)cn1	-53*	0	9
COc1cc(/C=C2\C(=O)N(c3ccc(S(N)(=O)=O)cc3)N=C2C)ccc1OC(=O)c1ccco1	91	·	·
Nc1nc(SCC(=O)Nc2cc(-c3ccccc3)nn2-c2ccccc2)n[nH]1	-41*	8	5
O=C(OCc1cc(Cl)ccc1OC(F)F)c1ccc([N+](=O)[O-])o1	66	·	·
NC(=S)NNc1cccc2cccnc12	76	·	·
COc1ccc2c(c1)CC/C(=C\Nc1ccc3c(c1)OCO3)C2=O	78	·	·
CCOc1ccc2noc3c2c1C(=O)c1ccccc1-3	76	·	·	Fluor interf act=14*
